From ChEMBL document CHEMBL1125438, “Synthesis and anti-HIV activity of 4'-azido- and 4'-methoxynucleosides” (J Med Chem, 1992)
Values joined by “and” are separate entries in the source; they are usually repeats but may differ in a detail not shown here. Identical values can stand only once.

Tests used:
[1] = Selectivity index is defined as CC25(A3.01 cells) / IC50(A3.01 cells); selectivity Index = CC25/IC50; format: functional
How it was run: (§1)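 Selectivity index = CC25/IC50 within each line (A3.01, H9 or PBL). CC25 came from visual grading of mock-infected cells after 7 days. IC50 came from reverse transcriptase activity in infected-cell supernatants after 7 days, with medium and compound changed on day 4.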

[2] = In vitro cytotoxic concentration for mock-infected cells at which complete destruction of cells was observed; format: functional
How it was run: (§2)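 Toxicity was read on mock-infected A3.01, H9 or PBL cells handled alongside the infected ones (3 h mock infection, wash). Compounds were 3-fold serially diluted (AZT 5-fold). Incubation lasted 7 days, with medium and compound changed on day 4. Cytotoxicity was graded by eye from cell morphology and death. […] Single determination.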

[3] = In vitro cytotoxic concentration for mock-infected CD4+ T cells at which 25% cells were destroyed; format: functional, T-cell; how it was run: as §2
[4] = In vitro Cytotoxic concentration in mock-infected A3.01 cells - 100% toxicity.; format: functional, Homo sapiens; how it was run: as §2
[5] = Selectivity index is defined as CC25(A3.01 cells) / IC50(A3.01 cells); format: functional; how it was run: as §1
[6] = In vitro Cytotoxic concentration in mock-infected A3.01 cells.; format: functional, Homo sapiens; how it was run: as §2
MT2 [7] = assay: In vitro Cytotoxic concentration which reduced HIV-1 LAV infected MT-2 cells by 25 percent; format: functional, Homo sapiens
How it was run: (§3)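 MT-2 cells were mock-infected for 3 h at 37 °C in 5% CO2, then washed. Compound was added as serial dilutions (3-fold; AZT 5-fold) and incubated 4 days. Cytotoxicity was counted by trypan blue dye exclusion on a hemocytometer. […] Single determination.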

[8] = In vitro Cytotoxic concentration which reduced HIV-1 LAV infected peripheral blood lymphocytes by 50 percent; format: functional
How it was run: (§4)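 Cells (A3.01, H9 or PBL) infected with HIV-1 LAV for 3 h at 37 °C in 5% CO2, then washed free of unadsorbed virus. Test compounds were serially diluted 3-fold and AZT 5-fold. Cultures ran 7 days, with medium and compound renewed on day 4. Reverse transcriptase activity in supernatants gave virus levels. IC50 = concentration cutting virus by 50% versus control cultures. Single determination.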

H9 [9] = assay: In vitro Cytotoxic concentration which reduced HIV-1 LAV infected H9 cells by 25 percent; format: functional, Homo sapiens; how it was run: as §2
MT2 [10] = assay: In vitro Cytotoxic concentration which reduced G 762-3(pre-AZT) infected MT-2 cells by 50 percent; format: functional, cell-based; details: Homo sapiens
How it was run: (§5)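 MT-2 cells were infected for 3 h at 37 °C in 5% CO2 with HIV-1 LAV or with clinical isolates G762-3, H112-2 (pre-AZT) or G691-2, G910-6p2 (post-AZT), then washed. Serial compound dilutions (3-fold; AZT 5-fold) followed, with 4-day incubation. Virus was measured as p24 core antigen by kit. IC50 = 50% reduction versus control cultures. Single determination.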

MT2 [11] = assay: In vitro Cytotoxic concentration which reduced G 910-6p2 (post-AZT) infected MT-2 cells by 50 percent; format: functional, cell-based; details: Homo sapiens; how it was run: as §5
H9 [12] = assay: In vitro Cytotoxic concentration which destroyed HIV-1 LAV infected H9 cells completely; format: functional, Homo sapiens; how it was run: as §2
MT2 [13] = assay: In vitro Cytotoxic concentration which reduced H 112-2(pre-AZT) infected MT-2 cells by 50 percent; format: functional, cell-based; details: Homo sapiens; how it was run: as §5
[14] = Selectivity index is defined as CC25(PBLcells) / […]; format: functional; how it was run: as §1
H9 [15] = assay: In vitro Cytotoxic concentration which reduced HIV-1 LAV infected H9 cells by 50 percent; format: functional, cell-based; details: Homo sapiens; how it was run: as §4
MT2 [16] = assay: (§6) In vitro Cytotoxic concentration which destroyed HIV-1 LAV infected peripheral blood lymphocytes (PBL) completely; format: functional, Homo sapiens; how it was run: as §2
MT2 [17] = assay: In vitro Cytotoxic concentration which reduced G 691-2(post-AZT) infected MT-2 cells by 50 percent; format: functional, cell-based; details: Homo sapiens; how it was run: as §5
MT2 [18] = assay: In vitro Cytotoxic concentration which reduced HIV-1 LAV infected MT-2 cells by 50 percent; format: functional, cell-based; details: Homo sapiens; how it was run: as §5
[19] = Selectivity index is defined as CC25(MT2 cells) / […]; format: functional
How it was run: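 Selectivity index = CC25/IC50 in MT-2 cells. CC25 came from trypan blue exclusion on mock-infected cells after 4 days. IC50 came from the 50% reduction in p24 antigen in HIV-1 LAV-infected cultures after 4 days.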

[20] = In vitro Cytotoxic concentration which reduced HIV-1 LAV infected peripheral blood lymphocytes (PBL) by 25 percent; format: functional; how it was run: as §2
[21] = Selectivity index is defined as CC25(H9 cells) / […]; format: functional; how it was run: as §1
MT2 [22] = assay: In vitro Cytotoxic concentration which destroyed HIV-1 LAV infected MT-2 cells completely; format: functional, Homo sapiens; how it was run: as §3
[23] = as §6; format: functional; how it was run: as §2

Work on `CO[C@]1(CO)O[C@@H](n2cnc3c(O)nc(N)nc32)C[C@@H]1O` yielded a Selectivity index [1] of 220, a CC100 [2] of 67 µM and a CC25 [3] of 22 µM.
For `[N-]=[N+]=N[C@]1(CO)O[C@@H](n2cnc3c(N)ncnc32)C[C@@H]1O`, the CC100 [4] was over 50 µM, the Selectivity index [5] was 385 and the CC25 [6] was 50 µM.
With `Cc1cn([C@H]2C[C@H](O)[C@](CO)(N=[N+]=[N-])O2)c(=O)[nH]c1=O` the CC25 (MT2 [7]) was 56 µM, the IC50 [8] was 0.02 µM and the CC25 (H9 [9]) was 25 µM. The CC100 [4] was 200 µM and >200 µM, the IC50 (MT2 [10]) was 0.43 µM and the IC50 (MT2 [11]) was 0.52 µM. The CC100 (H9 [12]) was 667 µM, the IC50 (MT2 [13]) was 0.4 µM and the Selectivity index [14] was 125. For the same molecule, the Selectivity index [5] was 800, the IC50 (H9 [15]) was 0.4 µM and the CC100 (MT2 [16]) was over 200 µM. It also gave an IC50 (MT2 [17]) of 0.34 µM, an IC50 (MT2 [18]) of 0.4 µM and a Selectivity index [19] of 140. For the same molecule, the CC25 [20] was 2.5 µM, the Selectivity index [21] was 625 and the CC100 (MT2 [22]) was over 500 µM.
Molecule `Cc1cn([C@H]2CC[C@](CO)(N=[N+]=[N-])O2)c(=O)[nH]c1=O` has a CC100 [4] of 200 µM and a CC25 [6] of 22 µM.
In the case of `COC1(CO)OC(n2cc(C)c(=O)[nH]c2=O)CC1F` (configuration not stated), the CC100 [4] is reported as over 400 µM, the Selectivity index [5] is reported as 125 and the CC25 [6] is reported as 400 µM.
Molecule `CO[C@]1(CO)O[C@@H](n2cnc3c(N)ncnc32)C[C@@H]1O` has a CC100 [4] of over 1000 µM, a Selectivity index [5] of 64.5 and a CC25 [6] of 1000 µM.
For `[N-]=[N+]=N[C@]1(CO)O[C@@H](n2cc(Cl)c(=O)[nH]c2=O)C[C@@H]1O`, the CC100 [4] was over 1000 µM, the Selectivity index [5] was 17900 and the CC25 [6] was 1000 µM.
For `CO[C@]1(CO)O[C@@H](n2cc(C)c(=O)[nH]c2=O)C[C@@H]1O`, the CC100 [4] was over 200 µM, the Selectivity index [5] was over 23.6 and the CC25 [6] was over 200 µM.
In the case of `CO[C@H]1C[C@H](n2cc(C)c(=O)[nH]c2=O)O[C@@]1(CO)N=[N+]=[N-]`, the CC100 [4] is reported as over 200 µM, the Selectivity index [5] is reported as over 9.8 and the CC25 [6] is reported as over 200 µM.
For `[N-]=[N+]=N[C@]1(CO)O[C@@H](N2C=NC3C(=O)N=C(N)N=C32)C[C@@H]1O` (some centres not stated), the CC100 [4] was 1.9 µM, the Selectivity index [5] was 70 and the CC25 [6] was 0.21 µM.
Work on `Cc1cn(C2C=CC(CO)(N=[N+]=[N-])O2)c(=O)[nH]c1=O` (configuration not stated) yielded a CC100 [4] of 7.4 µM and a CC25 [6] of 2.5 µM.
Molecule `[N-]=[N+]=N[C@]1(CO)O[C@@H](n2ccc(N)nc2=O)[C@H](O)[C@@H]1O` [4'-AZIDOCYTIDINE] has a CC100 [4] of 74.1 µM and a CC25 [6] of 8.2 µM.
`[N-]=[N+]=N[C@]1(CO)O[C@@H](n2ccc(N)nc2=O)C[C@@H]1O` gave a CC100 [4] of 1.9 µM, a Selectivity index [5] of 53 and a CC25 [6] of 0.21 µM.
`[N-]=[N+]=N[C@]1(CO)O[C@@H](n2ccc(=O)[nH]c2=O)C[C@@H]1O` showed a CC100 [4] of over 200 µM, a Selectivity index [5] of 250 and a CC25 [6] of 200 µM.
`Cc1cn([C@H]2C[C@H](N=[N+]=[N-])[C@@H](CO)O2)c(=O)[nH]c1=O` [ZIDOVUDINE] showed a CC100 [23] of over 500 µM, a CC25 (MT2 [7]) of 56 µM and an IC50 [8] of 0.08 µM. For the same molecule, the CC25 (H9 [9]) was 44 µM, the CC100 [4] was 3300 µM and the IC50 (MT2 [10]) was 0.22 µM. For the same molecule, the IC50 (MT2 [11]) was 31 µM, the CC100 (H9 [12]) was 1200 µM and the IC50 (MT2 [13]) was 0.2 µM. For the same molecule, the CC25 [6] was 825 µM, the IC50 (H9 [15]) was 0.03 µM and the IC50 (MT2 [17]) was 10 µM. It also gave an IC50 (MT2 [18]) of 0.16 µM, a CC25 [20] of 4 µM and a CC100 (MT2 [22]) of over 500 µM.
Molecule `[N-]=[N+]=N[C@]1(CO)O[C@@H](N2C=NC3C(=O)N=CN=C32)C[C@@H]1O` (some centres not stated) has a CC100 [4] of 200 µM, a Selectivity index [5] of under 34 and a CC25 [6] of under 22 µM.
With `Cc1cn([C@H]2CC[C@@](CO)(N=[N+]=[N-])O2)c(=O)[nH]c1=O` the CC100 [4] was 33.3 µM and the CC25 [6] was 11.1 µM.
Molecule `[N-]=[N+]=N[C@]1(CO)O[C@@H](n2ccc(=O)[nH]c2=O)[C@H](O)[C@@H]1O` has a CC100 [4] of over 200 µM, a Selectivity index [5] of over 2.74 and a CC25 [6] of over 200 µM.
